Test results published in ChEMBL document CHEMBL4371071, “Muscarinic agonist, (±)-quinuclidin-3-yl-(4-fluorophenethyl)(phenyl)carbamate: High affinity, but low subtype selectivity for human M1 - M5 muscarinic acetylcholine receptors” (Bioorg Med Chem Lett, 2019).

Columns and labels:
[1] = molecular target: T1, Muscarinic acetylcholine receptor M2 (Homo sapiens, UniProt P08172); test: Displacement of [3H]NMS from human M2 AChR expressed in CHO cell membranes after 1 to 2 hrs by liquid scintillation spectrometry method
T1 sequence (P08172 whole entry): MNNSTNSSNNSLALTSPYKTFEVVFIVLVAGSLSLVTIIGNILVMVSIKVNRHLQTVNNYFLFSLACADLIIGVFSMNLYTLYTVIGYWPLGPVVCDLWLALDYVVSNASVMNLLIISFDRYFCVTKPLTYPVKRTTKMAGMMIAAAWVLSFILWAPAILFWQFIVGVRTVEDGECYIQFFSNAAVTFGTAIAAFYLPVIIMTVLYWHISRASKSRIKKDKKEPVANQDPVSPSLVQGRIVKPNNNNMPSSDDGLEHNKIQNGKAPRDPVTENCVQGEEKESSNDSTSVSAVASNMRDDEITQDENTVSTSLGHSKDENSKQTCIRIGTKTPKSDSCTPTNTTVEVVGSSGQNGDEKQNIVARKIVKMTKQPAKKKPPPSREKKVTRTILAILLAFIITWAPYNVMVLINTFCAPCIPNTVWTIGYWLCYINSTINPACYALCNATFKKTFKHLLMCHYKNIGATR
Procedure, shortened: (§1)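 CHO membranes expressing the human subtype (20 µg protein/well) with 0.3 nM [3H]NMS and analog (1 nM–100 µM) in 50 mM Tris-HCl pH 7.4, 2 h at 25 °C. […] Filtered on GF/B, washed, counted by scintillation. IC50 taken from curves to give Ki; three independent experiments in duplicate.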

[2] = molecular target: T2, Muscarinic acetylcholine receptor M1 (Homo sapiens, UniProt P11229); test: Displacement of [3H]NMS from human M1 AChR expressed in CHO cell membranes after 1 to 2 hrs by liquid scintillation spectrometry method; format: cell-based
T2 sequence (P11229 whole entry): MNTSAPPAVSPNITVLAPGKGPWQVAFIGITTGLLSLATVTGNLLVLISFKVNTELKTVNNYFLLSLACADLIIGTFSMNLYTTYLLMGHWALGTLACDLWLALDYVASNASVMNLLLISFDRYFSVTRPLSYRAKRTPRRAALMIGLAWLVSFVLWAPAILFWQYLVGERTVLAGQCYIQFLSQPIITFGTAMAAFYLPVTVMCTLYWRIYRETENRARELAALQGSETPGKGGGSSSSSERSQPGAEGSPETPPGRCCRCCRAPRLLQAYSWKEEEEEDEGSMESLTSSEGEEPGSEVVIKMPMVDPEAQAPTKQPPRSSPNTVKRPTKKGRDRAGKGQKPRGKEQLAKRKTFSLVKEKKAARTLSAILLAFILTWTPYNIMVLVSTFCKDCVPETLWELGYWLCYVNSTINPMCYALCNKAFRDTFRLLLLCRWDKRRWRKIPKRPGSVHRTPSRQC

Homo sapiens [3] = species on record: Homo sapiens; test: Selectivity ratio of Ki for displacement of [3H]NMS from human M1 AChR expressed in CHO cell membranes to Ki for displacement of [3H]NMS from human M5 AChR expressed in CHO cell membranes
[4] = molecular target: T3, Muscarinic acetylcholine receptor M3 (Homo sapiens, UniProt P20309); settings: CHO, at 100 µM
Target sequence in this assay (P20309 whole entry, looked up): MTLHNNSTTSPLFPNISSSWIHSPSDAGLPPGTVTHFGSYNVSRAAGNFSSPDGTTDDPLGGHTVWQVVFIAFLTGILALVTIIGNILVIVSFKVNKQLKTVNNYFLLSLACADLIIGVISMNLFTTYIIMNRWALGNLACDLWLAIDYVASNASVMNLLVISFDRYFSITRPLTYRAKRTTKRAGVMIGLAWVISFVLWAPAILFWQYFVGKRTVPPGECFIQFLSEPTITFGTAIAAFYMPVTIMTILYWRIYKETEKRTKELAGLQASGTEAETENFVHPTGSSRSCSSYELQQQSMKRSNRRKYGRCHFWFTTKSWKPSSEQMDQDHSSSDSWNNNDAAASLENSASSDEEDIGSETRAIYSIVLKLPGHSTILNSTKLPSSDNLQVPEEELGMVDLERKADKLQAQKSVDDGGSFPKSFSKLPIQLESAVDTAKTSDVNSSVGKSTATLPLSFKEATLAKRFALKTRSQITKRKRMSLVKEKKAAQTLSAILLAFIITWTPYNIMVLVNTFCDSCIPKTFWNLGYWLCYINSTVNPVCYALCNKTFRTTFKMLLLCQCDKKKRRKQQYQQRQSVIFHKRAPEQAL

[5] = molecular target: T4, Muscarinic acetylcholine receptor M1 (Homo sapiens) (UniProt P11229); settings: CHO, at 100 µM
T4 sequence (whole entry): T2 sequence (P11229 whole entry)

[6] = molecular target: T3, Muscarinic acetylcholine receptor M3; test: Displacement of [3H]NMS from human M3 AChR expressed in CHO cell membranes after 1 to 2 hrs by liquid scintillation spectrometry method; format: cell-based
Target sequence in this assay (P20309 whole entry): as the sequence (P20309 whole entry, looked up) above

Homo sapiens [7] = species on record: Homo sapiens; test: Selectivity ratio of Ki for displacement of [3H]NMS from human M2 AChR expressed in CHO cell membranes to Ki for displacement of [3H]NMS from human M3 AChR expressed in CHO cell membranes
[8] = molecular target: T5, Muscarinic acetylcholine receptor M5 (Homo sapiens, UniProt P08912); test: Displacement of [3H]NMS from human M5 AChR expressed in CHO cell membranes after 1 to 2 hrs by liquid scintillation spectrometry method
T5 sequence (P08912 whole entry): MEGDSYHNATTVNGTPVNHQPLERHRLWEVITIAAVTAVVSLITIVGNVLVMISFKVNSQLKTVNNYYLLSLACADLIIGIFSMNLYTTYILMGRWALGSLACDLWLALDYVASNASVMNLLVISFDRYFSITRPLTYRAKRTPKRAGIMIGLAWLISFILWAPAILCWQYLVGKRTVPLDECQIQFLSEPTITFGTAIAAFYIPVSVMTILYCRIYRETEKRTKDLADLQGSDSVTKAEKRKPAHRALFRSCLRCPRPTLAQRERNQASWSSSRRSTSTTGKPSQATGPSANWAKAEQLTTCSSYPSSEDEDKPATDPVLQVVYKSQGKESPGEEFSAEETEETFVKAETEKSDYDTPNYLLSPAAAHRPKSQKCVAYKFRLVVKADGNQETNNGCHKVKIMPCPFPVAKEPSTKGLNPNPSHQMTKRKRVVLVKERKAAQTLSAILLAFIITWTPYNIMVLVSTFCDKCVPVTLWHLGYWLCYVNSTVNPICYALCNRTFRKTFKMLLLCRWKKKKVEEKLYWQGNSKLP
Procedure, shortened: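 CHO membranes expressing human M5 (10 µg protein/well) with 0.3 nM [3H]NMS and analog (1 nM–100 µM) in 50 mM Tris-HCl pH 7.4, 2 h at 25 °C. Filtered on GF/B, counted by scintillation. IC50 converted to Ki; three independent experiments in duplicate.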

[9] = molecular target: T6, Muscarinic acetylcholine receptor M2 (Homo sapiens) (UniProt P08172); test: Displacement of [3H]NMS from human M2 AChR expressed in CHO cell membranes at 100 uM after 1 to 2 hrs by liquid scintillation spectrometry method relative to control
T6 sequence (whole entry): T1 sequence (P08172 whole entry)
Procedure, shortened: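 CHO membranes expressing the human subtype (20 µg protein/well) with 0.3 nM [3H]NMS and analog (1 nM–100 µM) in 50 mM Tris-HCl pH 7.4, 2 h at 25 °C. Filtered on GF/B, washed, counted by scintillation. IC50 taken from curves to give Ki; three independent experiments in duplicate.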

[10] = molecular target: T7, Muscarinic acetylcholine receptor M5 (Homo sapiens) (UniProt P08912); test: Displacement of [3H]NMS from human M5 AChR expressed in CHO cell membranes at 100 uM after 1 to 2 hrs by liquid scintillation spectrometry method relative to control
T7 sequence (whole entry): T5 sequence (P08912 whole entry)
Procedure, shortened: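 CHO membranes expressing human M5 (10 µg protein/well) with 0.3 nM [3H]NMS and analog (1 nM–100 µM) in 50 mM Tris-HCl pH 7.4, 2 h at 25 °C. […] Filtered on GF/B, counted by scintillation. IC50 converted to Ki; three independent experiments in duplicate.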

[11] = molecular target: T8, Muscarinic acetylcholine receptor (Rattus norvegicus) (UniProt P08482+P08483+P08485+P08911+P10980); settings: 10 uM
[12] = molecular target: T8, Muscarinic acetylcholine receptor (Rattus norvegicus); settings: 1 uM
[13] = molecular target: T9, Muscarinic acetylcholine receptor M4 (Homo sapiens, UniProt P08173); test: Displacement of [3H]NMS from human M4 AChR expressed in CHO cell membranes after 1 to 2 hrs by liquid scintillation spectrometry method
T9 sequence (P08173 whole entry): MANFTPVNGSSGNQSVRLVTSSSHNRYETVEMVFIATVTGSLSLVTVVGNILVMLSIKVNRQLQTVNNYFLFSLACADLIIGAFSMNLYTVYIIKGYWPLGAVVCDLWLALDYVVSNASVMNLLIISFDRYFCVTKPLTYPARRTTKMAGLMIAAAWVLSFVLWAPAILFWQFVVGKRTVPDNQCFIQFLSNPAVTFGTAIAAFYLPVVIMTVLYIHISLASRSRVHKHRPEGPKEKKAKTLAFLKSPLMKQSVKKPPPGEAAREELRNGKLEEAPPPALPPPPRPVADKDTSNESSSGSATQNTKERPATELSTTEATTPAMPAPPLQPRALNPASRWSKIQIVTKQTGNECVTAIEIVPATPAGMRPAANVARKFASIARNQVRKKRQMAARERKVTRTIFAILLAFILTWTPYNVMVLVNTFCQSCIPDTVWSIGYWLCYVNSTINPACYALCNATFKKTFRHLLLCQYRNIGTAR
Procedure, shortened: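 Human M4-expressing CHO membranes (20 µg protein/well) incubated 2 h at 25 °C with 0.3 nM [3H]NMS and analog (1 nM–100 µM) in 50 mM Tris–HCl pH 7.4. […] Filtered, washed, counted by scintillation. IC50 taken from inhibition curves, Ki from three independent duplicate experiments (mean ± SEM).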

[14] = molecular target: T10, Muscarinic acetylcholine receptor M4 (Homo sapiens) (UniProt P08173); test: Displacement of [3H]NMS from human M4 AChR expressed in CHO cell membranes at 100 uM after 1 to 2 hrs by liquid scintillation spectrometry method relative to control; procedure, shortened: as §1
T10 sequence (whole entry): T9 sequence (P08173 whole entry)

## O=C(OCc1ccccc1)N(c1ccccc1)C1CN2CCC1CC2 (centres undefined)
[1]
  Ki: 120 nM
[2]
  Ki: 190 nM
Homo sapiens [3]
  Ratio Ki: 1.3
[4]
  Imax: 98.6%
[5]
  Imax: 99.5%
[6]
  Ki: 90 nM
Homo sapiens [7]
  Ratio Ki: 1.2
[8]
  Ki: 150 nM
[9]
  Imax: 99.4%
[10]
  Imax: 97.2%

## Cc1ccc(COC(=O)N(c2ccccc2)C2CN3CCC2CC3)cc1F (centres undefined)
[1]
  Ki: 30 nM
[2]
  Ki: 40 nM
Homo sapiens [3]
  Ratio Ki: 1.2
[4]
  Imax: 99%
[5]
  Imax: 100%
[6]
  Ki: 20 nM
Homo sapiens [7]
  Ratio Ki: 1.3
[8]
  Ki: 30 nM
[9]
  Imax: 99.7%
[10]
  Imax: 97.4%

## O=C(OCCCc1ccc(Cl)c(Cl)c1)N(c1ccccc1)C1CN2CCC1CC2 (centres undefined)
[1]
  Ki: 300 nM
[2]
  Ki: 170 nM
Homo sapiens [3]
  Ratio Ki: 1.3
[4]
  Imax: 100%
[5]
  Imax: 100%
[6]
  Ki: 60 nM
Homo sapiens [7]
  Ratio Ki: 4.7
[8]
  Ki: 130 nM
[9]
  Imax: 99.9%
[10]
  Imax: 99.4%

## CN1[C@@H]2C[C@H](OC(=O)[C@H](CO)c3ccccc3)C[C@H]1[C@@H]1O[C@@H]12
[11]
  inhibition: 59%
[12]
  inhibition: 51%

## O=C(OCc1ccc2c(c1)OCO2)N(c1ccccc1)C1CN2CCC1CC2 (centres undefined)
[1]
  Ki: 30 nM
[2]
  Ki: 30 nM
Homo sapiens [3]
  Ratio Ki: 0.8
[4]
  Imax: 99.9%
[5]
  Imax: 100%
[6]
  Ki: 19 nM
Homo sapiens [7]
  Ratio Ki: 1.7
[8]
  Ki: 40 nM
[9]
  Imax: 99.4%
[10]
  Imax: 99.7%

## COc1ccc(COC(=O)N(c2ccccc2)C2CN3CCC2CC3)cc1F (centres undefined)
[1]
  Ki: 100 nM
[2]
  Ki: 70 nM
Homo sapiens [3]
  Ratio Ki: 1.5
[4]
  Imax: 100%
[5]
  Imax: 99.5%
[6]
  Ki: 50 nM
Homo sapiens [7]
  Ratio Ki: 1.8
[8]
  Ki: 40 nM
[9]
  Imax: 98.8%
[10]
  Imax: 96.7%

## O=C(OCCc1ccccc1)N(c1ccccc1)C1CN2CCC1CC2 (centres undefined)
[2]
  Ki: 790 nM
Homo sapiens [3]
  Ratio Ki: 3
[4]
  Imax: 99.1%
[5]
  Imax: 88.5%
[6]
  Ki: 300 nM
[8]
  Ki: 260 nM
[10]
  Imax: 96.9%

## CN1CCC(OC(=O)N(CCc2ccc(F)cc2)c2ccccc2)CC1
[2]
  Ki: 70 nM
Homo sapiens [3]
  Ratio Ki: 1.2
[4]
  Imax: 100%
[5]
  Imax: 100%
[6]
  Ki: 140 nM
[8]
  Ki: 60 nM
[10]
  Imax: 100%

## O=C(OCc1ccc(Cl)c(Cl)c1)N(c1ccccc1)C1CN2CCC1CC2 (centres undefined)
[1]
  Ki: 220 nM
[2]
  Ki: 60 nM
Homo sapiens [3]
  Ratio Ki: 0.9
[4]
  Imax: 95.8%
[5]
  Imax: 100%
[6]
  Ki: 70 nM
Homo sapiens [7]
  Ratio Ki: 3.3
[8]
  Ki: 60 nM
[9]
  Imax: 97.5%
[10]
  Imax: 98.6%

## O=C(OCCCc1ccccc1)N(c1ccccc1)C1CN2CCC1CC2 (centres undefined)
[2]
  Ki: 780 nM
Homo sapiens [3]
  Ratio Ki: 3
[4]
  Imax: 98.9%
[5]
  Imax: 99.1%
[6]
  Ki: 550 nM
[8]
  Ki: 260 nM
[10]
  Imax: 95.7%

## COc1ccc(CCN(C(=O)OC2CN3CCC2CC3)c2ccccc2)cc1 (racemic)
[1]
  Ki: 130 nM
[2]
  Ki: 10 nM
Homo sapiens [3]
  Ratio Ki: 1
[4]
  Imax: 99.9%
[5]
  Imax: 100%
[6]
  Ki: 8 nM
[13]
  Ki: 25 nM
Homo sapiens [7]
  Ratio Ki: 17.1
[8]
  Ki: 10 nM
[9]
  Imax: 99.7%
[10]
  Imax: 100%
[14]
  Imax: 99.9%

## COc1ccc(CCN(C(=O)OC2CN3CCC2CC3)c2ccccc2)cc1OC (racemic)
[1]
  Ki: 350 nM
[2]
  Ki: 95 nM
Homo sapiens [3]
  Ratio Ki: 1.5
[4]
  Imax: 99.7%
[5]
  Imax: 100%
[6]
  Ki: 60 nM
Homo sapiens [7]
  Ratio Ki: 5.7
[8]
  Ki: 65 nM
[9]
  Imax: 98.6%
[10]
  Imax: 99.8%

## O=C(OCCCc1ccc(F)c(F)c1)N(c1ccccc1)C1CN2CCC1CC2 (centres undefined)
[2]
  Ki: 300 nM
Homo sapiens [3]
  Ratio Ki: 3
[4]
  Imax: 99.5%
[5]
  Imax: 100%
[6]
  Ki: 220 nM
[8]
  Ki: 100 nM
[10]
  Imax: 99.4%

## COc1ccc(CCN(C(=O)OC2C[C@H]3CC[C@H](C2)N3C)c2ccccc2)cc1OC (some centres undefined)
[2]
  Ki: 1870 nM
Homo sapiens [3]
  Ratio Ki: 1.4
[4]
  Imax: 88.8%
[5]
  Imax: 95.3%
[6]
  Ki: 2800 nM
[8]
  Ki: 1370 nM
[10]
  Imax: 95.9%
